Here are results for three compounds from ChEMBL document CHEMBL1828516, “Discovery of novel alkylated (bis)urea and (bis)thiourea polyamine analogues with potent antimalarial activities” (J Med Chem, 2011).

By GI50 is commonly meant the concentration giving 50% growth inhibition. A word on the IC50: it is the concentration needed to halve the response being measured.

In data set [1] the test system is Plasmodium falciparum. Put plainly: Antimalarial activity against Plasmodium falciparum 3D7 infected in human erythrocytes assessed as decrease in parasitemia at 2 times IC50 after 72 hrs by giemsa staining method. In kind it is functional, organism-based. An outline of the steps: (§1)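 P. falciparum 3D7 in O+ human erythrocytes, treated at 2xIC50 for 72 h. Parasitemia scored microscopically on Giemsa-stained smears, counting 100 parasites per slide 10x, alongside SYBR Green I DNA quantitation. Parasitemia compared at 0 h and 72 h. Three independent experiments in triplicate, mean ± S.E.; Student t-test, P<0.05.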

The subject of data set [2] is Plasmodium falciparum. Put plainly: Antimalarial activity against Plasmodium falciparum assessed as reduction in 2N schizont stage parasites at 2 times IC50 after 72 hrs by FITC-SYBR Green I-based flow cytometry. In kind it is functional, organism-based. A general note: In flow cytometry, cells or beads pass a laser one at a time.
Data set [3] has as its system Plasmodium falciparum. Briefly: Antimalarial activity against Plasmodium falciparum assessed as inhibition of nuclear division measuring 2N schizont stage parasites at 2 times IC50 after 72 hrs by FITC-SYBR Green I-based flow cytometry (reference value: 38 %). In kind it is functional. More on the design: scale not given: the % may be the effect or the level left.
The subject of data set [4] is HepG2. Put plainly: Cytotoxicity against human HepG2 cells after 48 hrs by lactate dehydrogenase assay. In kind it is cell-based. Particulars: hepg2, 48 h. An outline of the steps: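 HepG2 cells in DMEM with 10% heat-inactivated FBS, 37°C, 5% CO2. Cells pelleted at 250xg, supernatant LDH activity read colorimetrically as NADH at 450 nm after 30 min at room temperature. Duplicate, at least two biological repeats, mean ± S.E.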

Data set [5] concerns Plasmodium falciparum. Briefly: Antimalarial activity against antifolate-resistant Plasmodium falciparum W2 infected in human erythrocytes after 96 hrs by SYBR Green I-based fluorescence assay. It counts as functional, organism-based. Particulars: W2, 96 h. In a few lines: (§2)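 Ring-stage cultures synchronized with 10% D-sorbitol, grown in O+ human erythrocytes in RPMI-1640 with HEPES, hypoxanthine, glucose, gentamycin and Albumax II under 5% CO2/5% O2/90% N2 at 37°C. Compounds in DMSO (<0.013%), serially diluted, added at 1% parasitemia, 2% hematocrit. Static 96 h incubation, then SYBR Green I lysis buffer for 1 h in dark. Fluorescence at ex 485/em 538 nm.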

Data set [6] has as its system Plasmodium falciparum. Briefly: Antimalarial activity against Plasmodium falciparum assessed as inhibition of nuclear division measuring >2N schizont stage parasites at 2 times IC50 after 72 hrs by FITC-SYBR Green I-based flow cytometry (reference value: 34 %). It counts as functional. Set-up: scale not given: the % may be the effect or the level left.
Data set [7] has as its system Plasmodium falciparum. Put plainly: Antimalarial activity against Plasmodium falciparum 3D7 infected in human erythrocytes assessed as decrease in parasitemia at 2 times IC50 up to 72 hrs by SYBR Green I-based fluorescence assay in the presence of putrescine. In kind it is functional, organism-based. In a few lines:
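Early-ring 3D7 cultures treated at 2xIC50 with 1 mM putrescine added after 24 h or 48 h, then incubated a further 24 or 48 h. Parasitemia followed over 72 h by SYBR Green I lysis fluorescence, as in the MSF assay. At least three biological repeats in duplicate, mean ± S.E.; two-way ANOVA, P<0.05.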

In data set [8] the test system is Plasmodium falciparum. Put plainly: Antimalarial activity against Plasmodium falciparum assessed as inhibition of DNA replication at 2 times IC50 after 72 hrs by FITC-SYBR Green I-based flow cytometry. It counts as functional, organism-based.
The subject of data set [9] is Plasmodium falciparum. Put plainly: Antimalarial activity against Plasmodium falciparum assessed as increase in 1N ring or trophozoite stage parasites at 2 times IC50 after 72 hrs by FITC-SYBR Green I-based flow cytometry. In kind it is functional, organism-based.
Data set [10] has as its system Plasmodium falciparum. Briefly: Antimalarial activity against Plasmodium falciparum assessed as reduction in >2N schizont stage parasites at 2 times IC50 after 72 hrs by FITC-SYBR Green I-based flow cytometry. It counts as functional, organism-based.
Data set [11] concerns Plasmodium falciparum. Put plainly: Antimalarial activity against Plasmodium falciparum assessed as inhibition of nuclear division measuring 1N ring or trophozoite stage parasites at 2 times IC50 after 72 hrs by FITC-SYBR Green I-based flow cytometry (reference value: 28 %). It counts as functional. Set-up: scale not given: the % may be the effect or the level left.
Data set [12] concerns Plasmodium falciparum. Put plainly: Antimalarial activity against drug-sensitive Plasmodium falciparum 3D7 infected in human erythrocytes after 96 hrs by SYBR Green I-based fluorescence assay. In kind it is functional, organism-based. Particulars: 3D7, 96 h. An outline of the steps: as §2
A short description of data set [13]: Selectivity index, ratio of GI50 for human HepG2 cells to IC50 for Plasmodium falciparum 3D7. In kind it is functional.
In data set [14] the test system is Plasmodium falciparum. Put plainly: Resistance ratio of IC50 for Plasmodium falciparum W2 to IC50 for Plasmodium falciparum 3D7. It counts as functional. An outline of the steps:
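Ratio of W2 IC50 to 3D7 IC50, both from the 96 h SYBR Green I fluorescence assay.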

The test system of data set [15] is Plasmodium falciparum. Put plainly: Cytostatic activity against Plasmodium falciparum 3D7 infected in human erythrocytes at 2 times IC50 after 72 hrs by giemsa staining method. It counts as functional, organism-based. In a few lines: as §1
The subject of data set [16] is Plasmodium falciparum. Put plainly: Antimalarial activity against […] Plasmodium falciparum HB3 infected in human erythrocytes after 96 hrs by SYBR Green I-based fluorescence assay. In kind it is functional, organism-based. Particulars: HB3, 96 h. In a few lines: as §2
The subject of data set [17] is Trypanosoma brucei. Put plainly: Antitrypanosomal activity against Trypanosoma brucei. In kind it is functional, organism-based.

The source made the active and inactive calls. No cut-off for these calls is given here.

In the case of `Cl.Cl.S=C(NCCCNCCCCCCCNCCCNC(=S)NCC(c1ccccc1)c1ccccc1)NCC(c1ccccc1)c1ccccc1`, the result in data set [1], in data set [2], in data set [7], in [9] and in data set [10] was Active. The Activity in data set [3] came out at 20%; in [6], 2%; in [11], 78%. Also, in data set [4], the GI50 came out at 24700 nM. The IC50 was 183 nM in data set [5] and 405 nM in data set [12]. For the same compound, the “DNA replication inhibition (active/inactive)” value in data set [8] was “Active”.

Turning to `Cl.Cl.S=C(NCCCNCCCCNCCCNC(=S)NCc1ccccc1)NCc1ccccc1`, in [13], the “Selectivity Index” value was above 500. The outcome in data set [1], in data set [2], in data set [9] and in data set [10] was inactive. The compound further registered a 50% growth inhibitory concentration (GI50) in [4] above 200000 nM. Moreover, the “Ratio IC50” value in data set [14] was 0.19. In addition, the IC50 in [5] worked out at 66 nM; in data set [12], 355 nM. In addition, the “DNA replication inhibition (active/inactive)” value in [8] is “inactive”. Moreover, in data set [15], the result was Active.

`N=C(NCCCNCCCCCCCNCCCNC(=N)NC(=N)NCCC(c1ccccc1)c1ccccc1)NC(=N)NCCC(c1ccccc1)c1ccccc1`: the IC50 worked out at 224 nM in data set [16], 298 nM in [12] and 90 nM in data set [17].
